Screening data as filed in PubChem.
Shown are actives, neighbours in structure and some others; about 1.3% of the full set was active somewhere.
Hep lipid drop: inhibitors of hepatocyte lipid droplet formation, primary screen, imaging, high-throughput imaging, BODIPY stain; AML12 mouse hepatocytes, oleate lipid droplets; inhibition, % at 6.5 µM; actives 0.4% (n = 240,000); AID 1656, 2009;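 active means lipid droplet intensity inhibited by at least 50%, with more than 500 cells counted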
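Test system: AML12 mouse liver cells; schedule: overnight exposure; technique: high-content imaging of BODIPY-stained droplets and DAPI nuclei; read-out: % inhibition of corrected integrated BODIPY droplet signal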
JMJD2C inh: inhibitors of GASC-1 histone demethylase, primary screen, biochemical, fluorescence, DELFIA europium; Lysine-specific demethylase 4C (Homo sapiens), Q9H3R0; GST-JMJD2C(1-420) H3K9me3 demethylation; inhibition, % at 2.35 µM; actives 0.069% (n = 330,000);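 active means more than half of a compound's replicate wells show inhibition beyond 50%, single wells judged on their own value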;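 further: signal counts dimethyl H3K9 product captured on neutravidin plate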
procasp7 counter: procaspase-7 activators, primary screen, counter-screen for procaspase-3 activator project, biochemical, absorbance, HTS, human | actives 0.093% (n = 330,000) | recombinant procaspase-7, Ac-DEVD-pNA absorbance 405 nm; D23A/D198A/D206A triple mutant, cannot self-cleave; scale: DMSO 0, 5 µM enzyme 100 | AID 463210, 2010 | Caspase-7 (Homo sapiens), P55210 | activation, % at 8.5 µM;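 active means percent activation above the screen-wide mean plus 3 SD, cut at about 25% in these data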
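System: Procaspase-7 triple mutant (PC-7 D3A); measure: % activation from two-timepoint absorbance difference, scaled to controls; times: 1 h compound preincubation, 2 h substrate cleavage, 25 °C; also added: Ac-DEVD-pNA substrate, 400 µM as added; measured by: Epi-absorbance of released pNA at 405 nm, two timepoints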
VLA-4 inh: inhibition in human VLA-4 binding assay, primary screen, VLA-4 allosteric modulator project, MLPCN library, flow cytometry, VLA-4 expressing cells; Integrin alpha-4 (Homo sapiens), P13612; ligand binding flow cytometry; inhibition, % (about 7 µM as worked out from the volumes in the protocol); actives 0.2% (n = 330,000); AID 2557, 2010; in the data active means inhibition above about 50%
Target sequence (P13612 whole entry, looked up): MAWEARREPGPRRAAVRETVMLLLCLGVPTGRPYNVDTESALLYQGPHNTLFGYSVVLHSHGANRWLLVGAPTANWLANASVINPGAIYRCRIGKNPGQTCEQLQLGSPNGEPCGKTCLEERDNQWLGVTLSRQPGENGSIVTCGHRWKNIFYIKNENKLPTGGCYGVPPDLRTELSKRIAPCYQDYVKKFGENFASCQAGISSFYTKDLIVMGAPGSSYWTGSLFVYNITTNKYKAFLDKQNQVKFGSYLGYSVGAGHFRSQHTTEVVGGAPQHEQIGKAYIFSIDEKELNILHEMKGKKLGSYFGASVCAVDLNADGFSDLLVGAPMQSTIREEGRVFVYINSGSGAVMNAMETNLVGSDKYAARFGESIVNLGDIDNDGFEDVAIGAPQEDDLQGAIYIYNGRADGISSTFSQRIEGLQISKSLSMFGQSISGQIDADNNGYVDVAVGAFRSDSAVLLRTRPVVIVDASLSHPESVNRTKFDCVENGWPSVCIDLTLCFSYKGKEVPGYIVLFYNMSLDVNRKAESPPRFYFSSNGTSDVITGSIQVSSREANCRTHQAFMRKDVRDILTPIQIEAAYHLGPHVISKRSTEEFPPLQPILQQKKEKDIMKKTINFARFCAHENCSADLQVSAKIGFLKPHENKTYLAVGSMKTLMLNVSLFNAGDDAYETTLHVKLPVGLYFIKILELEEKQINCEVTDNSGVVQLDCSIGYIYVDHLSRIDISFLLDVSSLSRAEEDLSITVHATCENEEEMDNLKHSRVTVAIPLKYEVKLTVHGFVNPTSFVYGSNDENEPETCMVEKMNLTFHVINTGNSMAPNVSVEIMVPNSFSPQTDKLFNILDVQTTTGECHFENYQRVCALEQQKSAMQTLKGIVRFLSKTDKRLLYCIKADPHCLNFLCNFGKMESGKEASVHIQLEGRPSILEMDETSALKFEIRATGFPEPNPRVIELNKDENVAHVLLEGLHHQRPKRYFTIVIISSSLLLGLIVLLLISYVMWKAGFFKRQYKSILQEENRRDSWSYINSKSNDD
proCasp3 act: activators of human procaspase-3 D3A mutant, primary screen, biochemical, absorbance, PC-3 D3A mutant, single concentration; Caspase-3 (Homo sapiens), P42574; recombinant procaspase-3 D3A, Ac-DEVD-pNA absorbance 405 nm; activation, % at 8.5 µM; actives 0.11% (n = 330,000); AID 463141, 2010;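 active means activation above the mean of all tested compounds plus 3 SD, cut at about 21% in these data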
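material = Procaspase-3 D3A mutant | probe or stimulus = Ac-DEVD-pNA | compound = single dose, 8.5 µM nominal compound, 0.8% DMSO | timing = 1 h preincubation, 2 h reaction | measured by = 405 nm absorbance of p-nitroaniline, reads at 0 and 120 min | benchmarks = DMSO-only low control, 5 µM PC-3 D3A high control | repeats = singlicate, each compound tested once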
GRK2 aptamer HTS: compounds blocking aptamer binding on GRK2 – biochemical, human GRK2, bead flow cytometry, HTS, primary screen; inhibition of aptamer binding, % at 10 µM; Beta-adrenergic receptor kinase 1 (Homo sapiens), P25098; FAM-aptamer displacement from GRK2; actives 0.59% (n = 330,000); AID 488847, 2010;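 active means inhibition of aptamer binding above 40%, roughly 3 SD of noise, on plates passing a quality check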;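 further: median bead fluorescence of bound FAM aptamer so fluorescent compounds give negative values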
Of the large screens only hits and unclear results are named; the others gave an inactive call.

COc1ccc(C(=O)N2CC3(CC(c4cccc(NC(=O)CC(c5ccccc5)c5ccccc5)c4)=NO3)C[C@H]2C(N)=O)cc1 (stereo partly specified)	none
N#Cc1cc(-c2ccccc2)nnc1Sc1ccccc1	JMJD2C inh 101.6
O=C(Nc1ccc(NC(=O)C2CC2)cn1)c1ccccc1	none
Cc1cccc(NC(=O)CC2Nc3cccc4cccc(c34)NC2=O)c1 (stereo unspecified)	JMJD2C inh 51 (no result: Hep lipid drop)
O=C(Nc1ccc(Cl)cc1)C1CCCN1C(=O)NCc1ccccc1 (stereo unspecified)	none
O=C(N/N=C/c1ccc(Br)cc1)c1cc[n+](Cc2ccccc2)cc1	none
CCNC(=S)NNc1nnc(-c2ccccc2)c(-c2ccccc2)n1	none (no result: GRK2 aptamer HTS)
CCN(c1ccc(NC(=O)COC(=O)/C=C/c2cccs2)cc1)C(C)C	none
CCOC(=O)c1cc(-c2ccccc2)sc1NC(=O)C(C)OC(=O)c1cccnc1Cl (stereo unspecified)	GRK2 aptamer HTS 100.0
O=C(CSc1nnc(CNC(=O)c2cccs2)o1)c1ccccc1	JMJD2C inh 97
C=CCOc1ccc(C[C@H](N)C(=O)NC[C@H]2O[C@@H](n3cnc4c(N)ncnc43)[C@H](O)[C@@H]2O)cc1	GRK2 aptamer HTS 43 (no result: Hep lipid drop, JMJD2C inh, VLA-4 inh)
CC(=O)Nc1ccc(N2CCc3c(C)c(C#N)c4nc5ccccc5n4c32)cc1	procasp7 counter 89.6, proCasp3 act 64.9
COc1cc(NC(=S)NCCCO)c(OC)cc1Cl	GRK2 aptamer HTS 42.0
O=S(=O)(/C(=C/c1ccc(C(F)(F)F)cc1)c1nc2ccccc2[nH]1)c1ccccc1	none
O=C(N/N=C/C(Br)=C/c1ccccc1)c1ccncc1	none
COC(=O)c1ccc(NC(=O)Nc2ccc(F)cc2)cc1	none (no result: Hep lipid drop)
COc1ccc(CNCCc2ccc(Cl)cc2)cc1OCc1ccccc1	none
COC(=O)c1ccc2c(c1)C(C)(C)C(/C=C/c1ccc(O)cc1)=[N+]2C	Hep lipid drop 119.4
CCc1ccccc1NC(=O)C1CCCC1	none (no result: Hep lipid drop)
Nc1ncnc2c1ncn2[C@@H]1O[C@H](CNCC#Cc2ccccc2)[C@@H](O)[C@H]1O	JMJD2C inh 54 (no result: Hep lipid drop)
COC(=O)c1sccc1NC(=O)Nc1ccccc1F	none
C/C(=N\NC(=S)NCc1ccccc1)c1ccc2ccccc2c1	GRK2 aptamer HTS 98
CCOC(=O)C1(C)NC(c2cccs2)C2C(=O)N(c3ccc(OC)cc3)C(=O)C21 (stereo unspecified)	JMJD2C inh 54.8
CSCCNC(C)=O	GRK2 aptamer HTS 61
COCCNC(=O)c1c(N)sc2c1CCCC2	JMJD2C inh 50
O=C(O)c1cc(C(=O)O)cc(-c2ccc(/C=c3/sc4nc5ccccc5n4c3=O)o2)c1	none (no result: JMJD2C inh, procasp7 counter, VLA-4 inh, proCasp3 act, GRK2 aptamer HTS)
Cc1oc2c(c1C(=O)c1ccccc1)C(=O)C(=O)c1ccccc1-2	GRK2 aptamer HTS 58.0 (no result: Hep lipid drop)
COc1ccccc1C(=O)COC(=O)c1cccc(-n2cnnn2)c1	none (no result: Hep lipid drop)
CC(=O)Nc1ccc(NC(=O)c2ccco2)cc1	none
CC1CCCN(C2=C(NS(=O)(=O)c3ccc(Cl)cc3)C(=O)c3ccccc3C2=O)C1 (stereo unspecified)	Hep lipid drop 57
COc1ccc(C2(CNC(=O)/C=C\c3ccco3)CCCC2)cc1OC	GRK2 aptamer HTS 48.0
CCCCn1c(/C=N/Nc2nc3ccccc3[nH]2)nc2ccccc21	proCasp3 act 25
CCN(CC)c1ccc(NC2=C(Cl)C(=O)c3ccccc3C2=O)cc1	VLA-4 inh 54
Fc1cccc(NC(=S)NC2CCCCCCC2)c1	none (no result: procasp7 counter, proCasp3 act)
COC(=O)c1ccc(NC(=O)c2ccc(NC(=O)c3ccco3)cc2)cc1	GRK2 aptamer HTS 83.0
COC(=O)c1sc(NC(=O)c2cc3c(s2)CCCC3)nc1C	JMJD2C inh 60
CC(C)(C)c1cc(C(c2cccnc2)N2CCN(CCO)CC2)cc(C(C)(C)C)c1O (stereo unspecified)	VLA-4 inh 50.0
Nc1nc(NCc2ccccc2)nc(NCCO)c1[N+](=O)[O-]	none
Nc1ccc(N2CCCCC2)c(S(=O)(=O)Nc2ccccc2Cl)c1	none
CC(=O)c1ccc(Nc2c3c(c(C#N)c4nc5ccccc5n24)CCC3)cc1	none
COc1ccc(-c2nc3c(c4nnc(SC(C)C(=O)Nc5ccccc5)n24)COC(C)(C)C3)cc1 (stereo unspecified)	Hep lipid drop 66
COc1ccc(/C=C/c2noc(-c3ccccc3O)n2)cc1	none
ClC(Cl)(c1nnnn1-c1ccccc1)c1nnnn1-c1ccccc1	none
C=CCN(c1ccccc1Cl)S(=O)(=O)c1cc(C(=O)N2CCCC2)ccc1Cl	none
O=C(NCCc1nc2ccccc2[nH]1)c1ccco1	none (no result: Hep lipid drop)
Cc1ccc(CSc2nnc(SCC(=O)N/N=C/C=C/c3ccco3)s2)cc1	GRK2 aptamer HTS 83
O=c1oc2c(O)c(O)cc3c(=O)oc4c(O)c(O)cc1c4c23	GRK2 aptamer HTS 84 (no result: JMJD2C inh)
Cc1oc2c(c1C(=O)O)C(=O)c1ccccc1C2=O	none
COc1cccc(NC(=O)CSc2nc3c([nH]c4ccccc43)c(=O)n2C)c1	VLA-4 inh 60
O=C(CSc1ccc(Cl)cc1)c1ccco1	GRK2 aptamer HTS 58.0 (no result: Hep lipid drop)
COc1ccc(NC(=O)C(C)Sc2nnc3c4c(nc(-c5ccc(OC)cc5)n23)CC(C)(C)OC4)cc1 (stereo unspecified)	Hep lipid drop 52
O=Cc1ccc(Oc2ccc(F)cc2)nc1	none
CSC[C@H](NC(=O)COc1cc2c(c3oc(=O)c(C)c(C)c13)CCC(C)(C)O2)C(=O)O	none
CC(=O)c1ccc(NC(=O)c2ccc(NC(=O)c3ccco3)cc2)cc1	GRK2 aptamer HTS 77.0
CCOc1ccc(CCNC(=O)CSc2nn(-c3ccc(C)c(Cl)c3)c(=S)s2)cc1OCC	Hep lipid drop 69.7
Cc1ccc(C(=O)OCC(=O)Nc2ccccc2Cl)c(O)c1	none
CC[C@@]12C(=O)N(c3cccc(Br)c3)C(=O)N1[C@H](c1cccc(C)c1)[C@@H]1C(=O)N(Cc3ccccc3)C(=O)[C@@H]12	none (no result: Hep lipid drop)
